Measurements reported in ChEMBL document CHEMBL2074042, “beta-lactam antibiotics as substrates for OCTN2, an organic cation/carnitine transporter” (J Biol Chem, 2000).

Experiments:
Format in all cases: functional, cell-based
[1] = molecular target: T1, Organic cation/carnitine transporter 2 (Homo sapiens, UniProt O76082); assay: TP_TRANSPORTER: inhibition of Carnitine uptake (Carnitine: 0.02 uM, Cephalexin: 2500 uM) in OCTN2-expressing HeLa cells
T1 sequence (O76082 whole entry): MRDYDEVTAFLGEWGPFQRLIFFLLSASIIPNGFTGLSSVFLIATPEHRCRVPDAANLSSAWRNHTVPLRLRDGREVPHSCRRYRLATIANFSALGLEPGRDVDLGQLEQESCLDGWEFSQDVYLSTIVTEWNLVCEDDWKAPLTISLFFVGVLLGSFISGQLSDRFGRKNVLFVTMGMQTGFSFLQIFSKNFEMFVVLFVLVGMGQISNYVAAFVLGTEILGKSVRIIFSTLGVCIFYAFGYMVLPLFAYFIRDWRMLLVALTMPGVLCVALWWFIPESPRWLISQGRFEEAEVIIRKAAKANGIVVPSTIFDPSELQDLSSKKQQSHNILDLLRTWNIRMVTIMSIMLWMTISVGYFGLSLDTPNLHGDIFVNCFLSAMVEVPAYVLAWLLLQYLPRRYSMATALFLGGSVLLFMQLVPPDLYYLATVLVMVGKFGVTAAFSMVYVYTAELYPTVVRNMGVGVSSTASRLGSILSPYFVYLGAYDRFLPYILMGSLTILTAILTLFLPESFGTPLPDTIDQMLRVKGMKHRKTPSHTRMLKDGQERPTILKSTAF

[2] = molecular target: T1, Organic cation/carnitine transporter 2; assay: (§1) TP_TRANSPORTER: inhibition of Carnitine uptake (Carnitine: 0.02 uM, Cefadroxil: 2500 uM) in OCTN2-expressing HeLa cells
Procedure, shortened: (§2)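 HeLa cells expressed human or rat OCTN2 cDNA by vaccinia virus/T7 system. [3H]carnitine (20 nM) uptake for 30 min at room temperature in Na+-containing Hepes/Tris buffer, pH 7.5, with β-lactam at 2.5 mM. Lysate radioactivity counted. Endogenous activity from vector-only cells subtracted. Four measurements from two transfections.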

[3] = molecular target: T2, Organic cation/carnitine transporter 2 (Rattus norvegicus, UniProt O70594); assay: as §1; conditions: human; procedure, shortened: as §2
T2 sequence (O70594 whole entry): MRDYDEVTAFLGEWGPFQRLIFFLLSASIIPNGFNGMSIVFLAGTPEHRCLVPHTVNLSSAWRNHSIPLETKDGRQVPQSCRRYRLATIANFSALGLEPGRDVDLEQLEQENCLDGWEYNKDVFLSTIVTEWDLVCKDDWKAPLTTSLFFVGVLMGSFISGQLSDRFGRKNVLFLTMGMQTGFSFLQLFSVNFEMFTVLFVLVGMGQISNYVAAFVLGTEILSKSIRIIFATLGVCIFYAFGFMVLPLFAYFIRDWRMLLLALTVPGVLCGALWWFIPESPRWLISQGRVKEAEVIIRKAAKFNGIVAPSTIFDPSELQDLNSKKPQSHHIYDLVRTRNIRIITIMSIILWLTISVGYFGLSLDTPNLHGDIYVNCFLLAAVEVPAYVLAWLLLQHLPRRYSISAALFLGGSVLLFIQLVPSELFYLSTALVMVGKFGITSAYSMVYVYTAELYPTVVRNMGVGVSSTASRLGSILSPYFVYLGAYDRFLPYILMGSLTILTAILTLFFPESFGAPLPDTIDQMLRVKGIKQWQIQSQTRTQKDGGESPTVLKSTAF

[4] = molecular target: T3, Solute carrier family 15 member 2 (Rattus norvegicus) (UniProt Q63424); assay: TP_TRANSPORTER: inhibition of Gly-Sar uptake (Gly-Sar: 25 uM, Cefoselis: 2500uM) in PEPT2-expressing HeLa cells; set-up: scale not given: the % may be the effect or the level left
T3 sequence (whole entry): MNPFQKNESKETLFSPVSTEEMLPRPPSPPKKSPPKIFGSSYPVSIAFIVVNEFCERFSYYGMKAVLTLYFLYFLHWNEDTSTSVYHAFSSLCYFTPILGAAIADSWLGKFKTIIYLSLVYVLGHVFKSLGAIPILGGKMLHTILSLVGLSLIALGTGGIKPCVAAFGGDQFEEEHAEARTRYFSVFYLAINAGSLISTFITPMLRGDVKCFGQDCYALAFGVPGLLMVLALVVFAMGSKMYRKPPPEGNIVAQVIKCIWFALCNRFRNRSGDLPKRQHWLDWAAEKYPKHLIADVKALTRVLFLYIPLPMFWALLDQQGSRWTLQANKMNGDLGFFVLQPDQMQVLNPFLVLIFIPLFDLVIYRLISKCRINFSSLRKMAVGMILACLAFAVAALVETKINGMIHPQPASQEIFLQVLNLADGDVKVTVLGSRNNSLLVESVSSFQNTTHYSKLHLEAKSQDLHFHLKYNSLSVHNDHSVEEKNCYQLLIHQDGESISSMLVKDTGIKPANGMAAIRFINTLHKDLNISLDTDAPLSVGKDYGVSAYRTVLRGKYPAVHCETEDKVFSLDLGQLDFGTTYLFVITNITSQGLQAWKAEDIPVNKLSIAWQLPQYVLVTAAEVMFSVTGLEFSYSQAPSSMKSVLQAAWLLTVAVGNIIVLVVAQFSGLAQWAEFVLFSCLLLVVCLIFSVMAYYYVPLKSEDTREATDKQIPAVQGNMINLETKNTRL
Procedure, shortened: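 HeLa cells expressing rat PEPT2 cDNA. [14C]glycylsarcosine (25 μM) uptake for 5 min under an inward H+ gradient in Mes/Tris buffer, pH 6.0, with test compound at 2.5 mM. Vector-cell uptake subtracted. Results as percent of control, three independent measurements, mean ± S.E.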

[5] = molecular target: T4, Solute carrier family 15 member 1 (Homo sapiens) (UniProt P46059); assay: TP_TRANSPORTER: inhibition of Gly-Sar uptake (Gly-Sar: 50 uM, Cefoselis: 2500uM) in PEPT1-expressing HeLa cells; set-up: scale not given: the % may be the effect or the level left
T4 sequence (whole entry): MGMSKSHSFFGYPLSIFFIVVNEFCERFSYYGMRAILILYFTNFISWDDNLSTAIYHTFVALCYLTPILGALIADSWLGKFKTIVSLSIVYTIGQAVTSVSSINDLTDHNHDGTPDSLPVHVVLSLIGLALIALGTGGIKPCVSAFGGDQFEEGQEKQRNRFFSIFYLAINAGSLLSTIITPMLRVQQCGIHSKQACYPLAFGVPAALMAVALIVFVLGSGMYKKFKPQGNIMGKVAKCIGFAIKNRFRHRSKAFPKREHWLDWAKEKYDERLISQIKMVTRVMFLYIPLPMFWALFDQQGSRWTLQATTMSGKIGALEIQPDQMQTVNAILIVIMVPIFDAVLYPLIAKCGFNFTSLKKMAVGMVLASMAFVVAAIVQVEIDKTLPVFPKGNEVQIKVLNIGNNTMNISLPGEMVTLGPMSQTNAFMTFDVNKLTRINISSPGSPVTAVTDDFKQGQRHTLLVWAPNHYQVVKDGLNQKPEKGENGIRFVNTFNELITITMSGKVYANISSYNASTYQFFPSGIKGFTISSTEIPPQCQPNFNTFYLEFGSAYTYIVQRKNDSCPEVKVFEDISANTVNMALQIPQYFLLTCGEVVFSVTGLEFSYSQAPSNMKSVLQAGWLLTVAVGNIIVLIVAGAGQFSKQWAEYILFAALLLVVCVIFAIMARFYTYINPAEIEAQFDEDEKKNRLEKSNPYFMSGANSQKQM
Procedure, shortened: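 HeLa cells expressing human PEPT1 cDNA. [14C]glycylsarcosine (50 μM) uptake for 5 min in Mes/Tris buffer, pH 6.0, giving an H+ gradient, with test compound at 2.5 mM. Vector-transfected uptake subtracted. Percent of control, n=3, mean ± S.E.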

[6] = molecular target: T1, Organic cation/carnitine transporter 2; assay: TP_TRANSPORTER: inhibition of Carnitine uptake (Carnitine: 0.02 uM) in OCTN2-expressing HeLa cells
[7] = molecular target: T5, OCTN2 (organic cation/carnitine transporter 2) (Rattus norvegicus, UniProt O70594); assay: TP_TRANSPORTER: inhibition of Carnitine uptake (Carnitine: 0.02 uM, Cefoselis: 2500 uM) in OCTN2-expressing HeLa cells; set-up: scale not given: the % may be the effect or the level left; conditions: human, probe carnitine (0.02 uM), read-out: Activity; procedure, shortened: as §2
T5 sequence (O70594 whole entry): T2 sequence (O70594 whole entry)

[8] = molecular target: T1, Organic cation/carnitine transporter 2; assay: TP_TRANSPORTER: inhibition of Carnitine uptake (Carnitine: 0.02 uM, Cephradine: 2500 uM) in OCTN2-expressing HeLa cells
[9] = molecular target: T1, Organic cation/carnitine transporter 2; assay: TP_TRANSPORTER: inhibition of Carnitine uptake (Carnitine: 0.02 uM, Cefdinir: 2500 uM) in OCTN2-expressing HeLa cells
[10] = molecular target: T1, Organic cation/carnitine transporter 2; assay: TP_TRANSPORTER: inhibition of Carnitine uptake (Carnitine: 0.02 uM, Cefixime: 2500 uM) in OCTN2-expressing HeLa cells

Structure (SMILES): CC1=C(C(=O)O)N2C(=O)[C@@H](NC(=O)[C@H](N)c3ccccc3)[C@H]2SC1 [CEPHALEXIN ANHYDROUS]
- Activity [1]: is not an inhibitor [-]

Structure (SMILES): CC1=C(C(=O)O)N2C(=O)[C@@H](NC(=O)[C@H](N)c3ccc(O)cc3)[C@H]2SC1 [CEFADROXIL]
- Activity [2]: is not an inhibitor [-]
- Activity [3]: is not an inhibitor [-]

Structure (SMILES): CO/N=C(\C(=O)N[C@@H]1C(=O)N2C(C(=O)[O-])=C(C[n+]3ccc(N)n3CCO)CS[C@H]12)c1csc(N)n1 [CEFOSELIS]
- Activity [4]: 83%
- Activity [5]: 76%
- IC50 [6]: 6.4 mM
- activity at 2500 µM [7]: 71%

Structure (SMILES): CC1=C(C(=O)O)N2C(=O)[C@@H](NC(=O)[C@H](N)C3=CCC=CC3)[C@H]2SC1 [CEPHRADINE]
- Activity [8]: is not an inhibitor [-]

Structure (SMILES): C=CC1=C(C(=O)O)N2C(=O)[C@@H](NC(=O)/C(=N\O)c3csc(N)n3)[C@H]2SC1 [CEFDINIR]
- Activity [9]: is not an inhibitor [-]

Structure (SMILES): C=CC1=C(C(=O)O)N2C(=O)[C@@H](NC(=O)/C(=N\OCC(=O)O)c3csc(N)n3)[C@H]2SC1 [CEFIXIME]
- Activity [10]: is not an inhibitor [-]
